Tests used:
[1] = system: Rat; assay: concentration in plasma after dosing; conditions: 1 h; dosed: Wyeth-14643; 5.0 mg/kg; oral; Male; Sprague-Dawley
[2] = system: Rat; assay: concentration in plasma after dosing; conditions: 5 min; dosed: Wyeth-14643; 2.0 mg/kg; oral; Male; Sprague-Dawley
[3] = system: Rat; assay: concentration in heart after dosing; conditions: 20 min; dosed: Bis 2-Chloroethoxy Methane; 20 mg/kg; iv; Male; F344
[4] = system: Rat; assay: concentration in heart after dosing; conditions: 3 h; dosed: Bis 2-Chloroethoxy Methane; 20 mg/kg; iv; Female; F344
[5] = system: Rat; assay: concentration in thymus after dosing; conditions: 20 min; dosed: Bis 2-Chloroethoxy Methane; 20 mg/kg; iv; Male; F344
[6] = system: Rat; assay: concentration in thymus after dosing; conditions: 3 h; dosed: Bis 2-Chloroethoxy Methane; 20 mg/kg; iv; Female; F344
[7] = system: Rat; assay: concentration in plasma after dosing; conditions: 4 h; dosed: Bis 2-Chloroethoxy Methane; 20 mg/kg; iv; Male; F344
[8] = system: Rat; assay: concentration in plasma after dosing; conditions: 1 h; dosed: Bis 2-Chloroethoxy Methane; 20 mg/kg; iv; Female; F344
[9] = system: Rat; assay: concentration in plasma after dosing; conditions: dosed: Fluorotelomer alcohol 8+2, 40 mg/kg, iv, Male, F344
[10] = system: Rat; assay: concentration in plasma after dosing; conditions: 2 h; dosed: Di-n-butyl phthalate; 100 mg/kg; oral; Male; Sprague-Dawley
[11] = system: Rat; assay: concentration in plasma after dosing; conditions: 20 min; dosed: Di-n-butyl phthalate; 20 mg/kg; iv; Male; Sprague-Dawley
[12] = system: Rat; assay: concentration in plasma after dosing; conditions: 5 h; dosed: Di-n-butyl phthalate; 20 mg/kg; iv; Male; Sprague-Dawley
[13] = system: Rat; assay: concentration in plasma after dosing; conditions: 20 min; dosed: Di-n-butyl phthalate; 50 mg/kg; oral; Male; Sprague-Dawley
[14] = system: Rat; assay: concentration in brain after dosing; conditions: 864 h; dosed: Perfluorodecanoic acid; 10 mg/kg; oral; Female; Harlan Sprague Dawley
[15] = system: Rat; assay: concentration in plasma after dosing; conditions: dosed: Perfluorodecanoic acid, 2 mg/kg, iv, Male, F344
[16] = system: Rat; assay: concentration in plasma after dosing; conditions: dosed: Perfluorodecanoic acid, 2 mg/kg, iv, Male, F344; remark: listed apart in the source
[17] = system: Rat; assay: concentration in plasma after dosing; conditions: dosed: Perfluorodecanoic acid, 2 mg/kg, iv, Male, F344; remark: listed apart in the source
[18] = system: Rat; assay: concentration in plasma after dosing; conditions: 18 h; dosed: Primidone; 30 mg/kg; oral; Male; F344
[19] = system: Rat; assay: concentration in plasma after dosing; conditions: 30 h; dosed: Primidone; 130 mg/kg; oral; Male; F344
[20] = system: Rat; assay: concentration in liver after dosing; conditions: 8 h; dosed: Thiodiglycolic Acid; 20 mg/kg; iv; Female; Harlan Sprague Dawley
[21] = system: Rat; assay: concentration in heart after dosing; conditions: 5.333 h; dosed: Thiodiglycolic Acid; 20 mg/kg; iv; Male; Harlan Sprague Dawley
[22] = system: Rat; assay: concentration in thymus after dosing; conditions: 2 h; dosed: Thiodiglycolic Acid; 20 mg/kg; iv; Male; Harlan Sprague Dawley
[23] = system: Rat; assay: concentration in thymus after dosing; conditions: 4 h; dosed: Thiodiglycolic Acid; 20 mg/kg; iv; Male; Harlan Sprague Dawley
[24] = system: Rat; assay: concentration in liver after dosing; conditions: 8 h; dosed: Thiodiglycolic Acid; 20 mg/kg; iv; Female; Harlan Sprague Dawley; remark: listed apart in the source
[25] = system: Rat; assay: concentration in plasma after dosing; conditions: 10 min; dosed: Thiodiglycolic Acid; 20 mg/kg; iv; Male; F344
[26] = system: Rat; assay: concentration in plasma after dosing; conditions: 20 min; dosed: dichloroacetic acid; 10 mg/kg; oral; Male; Harlan Sprague Dawley
[27] = system: Rat; assay: concentration in plasma after dosing; conditions: dosed: dichloroacetic acid, 40 mg/kg, oral, Female, Harlan Sprague Dawley
[28] = system: Rat; assay: concentration in plasma after dosing; conditions: dosed: dichloroacetic acid, 100 mg/kg, oral, Male, F344
[29] = system: Rat; assay: concentration in plasma after dosing; conditions: dosed: dichloroacetic acid, 100 mg/kg, oral, Male, F344; remark: listed apart in the source
[30] = system: Rat; assay: concentration in plasma after dosing; conditions: 40 min; dosed: dichloroacetic acid; 100 mg/kg; oral; Male; F344
[31] = system: human; assay: concentration in plasma after dosing; negative times count back from the end of exposure; conditions: dosed: trichloroethylene, 100 ppm, inhalation, duration: 4 hr, person
Summary of the method: (§1)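 Concentration-versus-time or amount-versus-time points were compiled from published in vivo toxicokinetic studies and from two structured collections. The studies were found by PubMed searching, classifier screening and manual review. Points were mostly digitised from plot screenshots with WebPlotDigitizer, otherwise copied from tables, and kept in the reported units. Dose, route, subject details and medium were curated by hand from each paper, and sampling and analytical methods follow each source and were often unreported.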

[32] = system: human; assay: concentration in blood after dosing; conditions: dosed: trichloroethylene, 100 ppm, inhalation, duration: 6 hr, person
Summary of the method: as §1

Cc1cccc(Nc2cc(Cl)nc(SCC(=O)O)n2)c1C
Conditions	concentration in plasma [ng/mL]
[1]	4730
[2]	405

ClCCOCOCCCl [Bis 2-Chloroethoxy Methane]
Conditions	concentration in heart [ng/g]	concentration in plasma [ng/mL]	concentration in thymus [ng/g]
[3]	7220	–	–
[4]	158	–	–
[5]	–	–	25400
[6]	–	–	174
[7]	–	83.3	–
[8]	–	1240	–

OCCC(F)(F)C(F)(F)C(F)(F)C(F)(F)C(F)(F)C(F)(F)C(F)(F)C(F)(F)F [Fluorotelomer alcohol 8+2]
[9]
Conditions	concentration in plasma [ng/mL]
0.5 h	5950
9 h	68

CCCCOC(=O)c1ccccc1C(=O)O [Mono-n-butyl phthalate]
Conditions	concentration in plasma [ng/mL]
[10]	3520
[11]	21300
[12]	1030
[13]	32400

O=C(O)C(F)(F)C(F)(F)C(F)(F)C(F)(F)C(F)(F)C(F)(F)C(F)(F)C(F)(F)C(F)(F)F [Perfluorodecanoic acid]
Conditions	concentration in brain [ng/g]
[14]	1010

concentration in plasma [ng/mL]
Conditions	1 h	6 h	528 h	864 h	3360 h
[15]	–	5600	–	2690	–
[16]	5930	–	2060	–	272
[17]	6010	–	3220	–	204

CCC1(c2ccccc2)C(=O)NC(=O)NC1=O [Phenobarbital]
Conditions	concentration in plasma [ng/mL]
[18]	1540
[19]	1780

O=C(O)CSCC(=O)O [Thiodiglycolic Acid]
Conditions	concentration in heart [ng/g]	concentration in liver [ng/g]	concentration in plasma [ng/mL]	concentration in thymus [ng/g]
[20]	–	29000	–	–
[21]	383	–	–	–
[22]	–	–	–	2120
[23]	–	–	–	1490
[24]	–	45300	–	–
[25]	–	–	34600	–

O=C(O)C(Cl)Cl [dichloroacetic acid]
Conditions	concentration in plasma [ng/mL]
[26]	291
[30]	13800

Conditions	concentration in plasma [ng/mL]
[27], 2 h	1060
[27], 20 min	7440
[28], 2 h	57500
[28], 5 min	20900
[29], 4 h	55600
[29], 10 min	11900
[31], 0 h	6
[31], 0.25 h	9
[31], 0.5 h	13
[31], 1 h	12
[31], 2 h	11
[31], 4 h	5
[31], 8 h	5
[31], 12 h	4
[31], 14 h	4
[31], 18 h	5
[31], 41 h	6
[31], 65 h	4

[31], during exposure
Conditions	concentration in plasma [ng/mL]
-3.48 h	80
-3 h	8
-2 h	7
-1 h	7

O=C(O)C(Cl)(Cl)Cl [trichloroacetic acid]
[32]
Conditions	concentration in blood [ng/mL]
0 h	11900
18 h	32600
24 h	50300
42 h	32200
48 h	51100
66 h	51000
72 h	55100
90 h	49000
96 h	64900
160 h	28900
